A value given as a limit tells only on which side of the number the result lay.

The IC50 is the concentration that inhibits the measured activity by half.

For one assay, the system named is FGF2. Briefly: STD NMR analysis of peptide/FGF2 interaction. It is filed as binding, human. To be noted: STD NMR in the presence of 50 μM FGF2, reducing conditions; result in words. The method, boiled down:
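500 MHz STD NMR used 50 µM FGF2 plus 1.9 mM peptide in 30 mM phosphate (95% D2O), 8 mM DTT, 40 mM NaCl, pH 6.8. Saturation lasted 3 s, with a 30 ms T1ρ filter and 192 transients. Off-resonance reference minus saturated spectrum gave STD; the factor is ISTD/I0. A peptide-only control was run. Titrations spanned 1:10–1:100 FGF2:peptide at 280 K.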

For a further assay, the system named is endothelial GM7373 cells. Briefly: GM7373 cell proliferation triggered by different mitogenic stimuli. It is filed as cell-based, bovine.
The target in the next assay is FGF2/FGFR1 interaction (Homo sapiens, UniProt P09038). Briefly: BIAcore competition: binding of free FGF2 to immobilized sFGFR1. The following applies: FGF2 50 nM, sFGFR1(IIIc)/Fc chimera-coated BIAcore sensor chip; for effect on binding of FGF2 to immobilized sFGFR1(IIIc)/Fc chimera: peptide 1.0 μM. On the technique in general: Surface plasmon resonance follows binding to a sensor surface in real time, without labels.

Assay [1] relates to VEGF/VEGFR2/KDR interaction. As to the kind of experiment: BIAcore competition: binding of free VEGF to immobilized sKDR/Fc chimera. Further details: species or system human. The following applies: 45 nM VEGF injected for 4 min., peptide 300 μM; data not shown. The essentials: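 sKDR/Fc (20 µg/ml in 10 mM sodium acetate, pH 5.3) was amine-coupled to an EDC/NHS-activated CM5 chip (~0.06 pmol/mm2), then ethanolamine-neutralized. VEGF (45 nM) was injected for 4 min with or without 300 µM test peptide. Response (RU) was read at end of injection and plotted as percentage of maximal bound analyte.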

For assay [2], the target named is Fibroblast growth factor-2 (human). Briefly: SPR.

Sequence of FGF2/FGFR1 interaction (P09038 134-288): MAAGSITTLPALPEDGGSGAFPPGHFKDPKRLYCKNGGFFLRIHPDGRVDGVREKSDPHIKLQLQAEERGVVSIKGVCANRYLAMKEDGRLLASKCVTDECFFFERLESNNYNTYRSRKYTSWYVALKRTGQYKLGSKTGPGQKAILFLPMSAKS

As to Ac-ARPSA-NH2, in the assay with FGF2, the “FGF2 binding deduced from STD spectrum” value was “reduced STD amplification factor”. The “inhibition of GM7373 cell proliferation, any mitogen” value in the assay on endothelial GM7373 cells (FGF2, FGF1, FGF8b, VEGF, EGF, DAG, TPA or 10% FCS, control peptide) is reported as “No inhibition”. In addition, at FGF2/FGFR1 interaction, the “effect on binding of FGF2 to immobilized sFGFR1(IIIc)/Fc chimera” value is reported as “No effect”.
Take Ac-ARPCA-NH2: the “GM7373 cell proliferation triggered by FGF2” value in the assay with endothelial GM7373 cells (FGF2 0.55 nM, peptide 66 μM, 0.4% FCS, 24 hrs, cell counting, triplicate) is recorded as “inhibits”. Moreover, the “GM7373 cell proliferation triggered by FGF8b” value with endothelial GM7373 cells (FGF8b 1.66 nM, peptide 66 μM, 24 hrs, cell counting, triplicate) is “inhibits”. For the same molecule, at FGF2/FGFR1 interaction, the “binding of FGF2 to immobilized FGFR1 ID50” value was 30 µM and the “effect on binding of FGF2 to immobilized sFGFR1(IIIc)/Fc chimera” value is “significantly inhibits”. Further, the “binding of VEGF to immobilized sKDR/Fc chimera” value in assay [1] is “did not prevent”.
Consider Ac-GRPCA-NH2, for which, in the assay on FGF2, the “FGF2 binding deduced from STD spectrum” value was “still able to bind FGF2”.
The same measure, in the same setting: the entry for Ac-ARPCG-NH2 is “absence of STD signals”.
The same measure, in the same setting: the entry for H-ARPCA-NH2 is “absence of STD signals”.

B1: Ac-GRPCA-NH2 (peptide)
peptide: Ac-GRPCA-NH2
Molecule B1 showed an IC50 in assay [2] of 80 µM.

B2: Ac-ARPCG-NH2 (peptide)
peptide: Ac-ARPCG-NH2
In assay [2], B2 gave an IC50 of 1000 µM.

B3: PTX3-(97-107) peptide Ac-…-NH2 (peptide)
peptide: Ac-ESLARPCAPGA-NH2
Consider B3, for which the IC50 in assay [2] came out at 300 µM.

B4: PTX3-(100-113) peptide Ac-…-NH2 (peptide)
peptide: Ac-ARPCAPGAPAEARL-NH2
In turn, B4 showed an IC50 in assay [2] of 500 µM.

B5: PTX3-(97-110) peptide Ac-…-NH2 (peptide)
peptide: Ac-ESLARPCAPGAPAE-NH2
B5: the IC50 in assay [2] came out at 300 µM.

B6: Ac-APCRA-NH2, partially scrambled pentapeptide (peptide)
peptide: Ac-APCRA-NH2
On to B6, for which the IC50 in assay [2] came to 800 µM.

B7: Ac-ARPSA-NH2 (peptide)
peptide: Ac-ARPSA-NH2
Turning to B7, the IC50 in assay [2] was over 3000 µM.

B8: H-ARPCA-NH2, non-acetylated pentapeptide (peptide)
peptide: H-ARPCA-NH2
With B8, the IC50 in assay [2] came out at 2000 µM.

B9: Ac-ALPCA-NH2 (peptide)
peptide: Ac-ALPCA-NH2
Take B9: the IC50 in assay [2] is over 3000 µM.

B10: Ac-PARAC-NH2, scrambled pentapeptide (peptide)
peptide: Ac-PARAC-NH2
Regarding B10, the IC50 in assay [2] was 1000 µM.

B11: Ac-ARPVA-NH2 (peptide)
peptide: Ac-ARPVA-NH2
As to B11, the half-inhibitory concentration (IC50) in assay [2] was over 3000 µM.

B12: Ac-ARACA-NH2 (peptide)
peptide: Ac-ARACA-NH2
In assay [2], B12 displayed an IC50 of over 3000 µM.

B13: Ac-GRPCG-NH2 (peptide)
peptide: Ac-GRPCG-NH2
With B13, in assay [2], the IC50 is over 3000 µM.

B14: PTX3-(104-113) peptide Ac-…-NH2 (peptide)
peptide: Ac-APGAPAEARL-NH2
As for B14, in assay [2], the half-maximal inhibitory concentration (IC50) was 2000 µM.

B15: Ac-ARPMA-NH2 (peptide)
peptide: Ac-ARPMA-NH2
Turning to B15, the IC50 in assay [2] was over 3000 µM.

The values above are taken from publication PMC3823002 (Journal of Cellular and Molecular Medicine, 2009).
